From ChEMBL document CHEMBL4732101, “Novel quinolone-based potent and selective HDAC6 inhibitors: Synthesis, molecular modeling studies and biological investigation” (Eur J Med Chem, 2021)
The source made the active and inactive calls. No cut-off for these calls is given here.

Key:
HCT-116 [1] = test: Cytotoxicity against human HCT-116 cells assessed as reduction in cell viability measured after 48 hrs by MTT assay; format: functional, cell-based; conditions: HCT-116, 48 h
How it was run: (§1)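 HCT-116 cells grown in DMEM with 10% FBS, 2 mM L-glutamine and antibiotics. 2.5×10^4 cells/well treated in triplicate at 50, 25, 10, 5 and 1 µM for 12, 24 or 48 h. Then MTT 0.5 mg/ml for 3 h, supernatant removed, formazan dissolved in isopropanol, absorbance read at 570 nm. IC50 derived from the concentration series.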

[2] = target: T1, Protein deacetylase HDAC6 (Homo sapiens) (UniProt Q9UBN7); test: Inhibition of HDAC6 in human HCT-116 cells assessed as increase in alpha-tubulin acetylation at 10 uM measured after 12 to 24 hrs by Western blot analysis relative to control; format: cell-based; conditions: time 12-24 hrs
T1 sequence (whole entry): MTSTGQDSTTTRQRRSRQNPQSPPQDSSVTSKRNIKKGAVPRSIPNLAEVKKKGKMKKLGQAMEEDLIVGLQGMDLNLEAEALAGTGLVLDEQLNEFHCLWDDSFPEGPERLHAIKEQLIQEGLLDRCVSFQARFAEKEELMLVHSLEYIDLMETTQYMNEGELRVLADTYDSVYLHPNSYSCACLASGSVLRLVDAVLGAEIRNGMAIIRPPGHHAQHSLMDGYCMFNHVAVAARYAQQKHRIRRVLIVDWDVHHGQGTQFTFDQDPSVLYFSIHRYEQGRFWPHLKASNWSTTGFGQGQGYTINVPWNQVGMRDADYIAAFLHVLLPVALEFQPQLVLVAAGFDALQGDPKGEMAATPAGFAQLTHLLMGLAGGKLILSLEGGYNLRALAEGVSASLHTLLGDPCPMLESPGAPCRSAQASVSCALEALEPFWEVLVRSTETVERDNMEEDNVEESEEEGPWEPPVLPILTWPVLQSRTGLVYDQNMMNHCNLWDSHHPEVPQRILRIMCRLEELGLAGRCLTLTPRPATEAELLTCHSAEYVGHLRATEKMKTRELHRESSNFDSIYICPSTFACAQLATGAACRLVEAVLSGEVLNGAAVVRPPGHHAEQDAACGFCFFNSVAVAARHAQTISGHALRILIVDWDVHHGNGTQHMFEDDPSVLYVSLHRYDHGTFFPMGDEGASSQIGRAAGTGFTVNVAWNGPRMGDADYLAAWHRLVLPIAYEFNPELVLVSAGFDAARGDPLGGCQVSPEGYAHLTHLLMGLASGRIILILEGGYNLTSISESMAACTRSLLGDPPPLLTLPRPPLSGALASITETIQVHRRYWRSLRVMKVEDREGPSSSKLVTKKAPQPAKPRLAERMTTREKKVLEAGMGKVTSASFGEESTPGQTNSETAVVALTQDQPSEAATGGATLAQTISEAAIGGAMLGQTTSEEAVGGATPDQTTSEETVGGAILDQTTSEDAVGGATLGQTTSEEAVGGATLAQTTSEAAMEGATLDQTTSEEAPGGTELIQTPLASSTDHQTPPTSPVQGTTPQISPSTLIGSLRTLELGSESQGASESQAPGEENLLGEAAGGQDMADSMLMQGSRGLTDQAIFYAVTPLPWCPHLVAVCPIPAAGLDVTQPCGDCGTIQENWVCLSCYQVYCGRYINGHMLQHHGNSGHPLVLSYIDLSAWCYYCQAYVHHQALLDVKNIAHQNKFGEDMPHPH
How it was run: (§2)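 HCT-116 or U937 cells treated at 10 µM for 12 and 24 h. […] Western blot used 40 µg total protein or 5 µg acid-extracted histone. Blots probed for cleaved PARP, acetylated tubulin, H3K9/14ac and Hsp90(AcLys294), normalized to GAPDH or H4. Compared with control cells by one-way ANOVA and Dunnett's test.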

HCT-116 [3] = test: Cytotoxicity against human HCT-116 cells assessed as reduction in cell viability measured after 12 hrs by MTT assay; format: functional, cell-based; conditions: HCT-116, 12 h; how it was run: as §1
[4] = Inhibition of HDAC1/2/3/8 in human U-937 cells assessed as increase in H3K9/14 acetylation at 10 uM measured after 12 to 24 hrs by Western blot analysis; format: cell-based; conditions: u-937, 10 µM, time 12-24 hrs; how it was run: as §2
U-937 [5] = test: Cytotoxicity against human U-937 cells assessed as reduction in cell proliferation at 50 uM measured after 48 hrs by MTT assay relative to control; format: functional; parameters: scale not given: the % may be the effect or the level left
How it was run: (§3)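 U937 cells grown in RPMI-1640 with 10% FBS, 2 mM L-glutamine and penicillin-streptomycin. 2.5×10^4 cells/well treated in triplicate at 50, 25, 10, 5 and 1 µM for 12, 24 or 48 h. MTT 0.5 mg/ml added for 3 h, plate centrifuged 5 min at 1200 rpm, crystals dissolved in isopropanol, A570 read. IC50 derived from the concentration series.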

[6] = Inhibition of HDAC1/2/3/8 in human HCT-116 cells assessed as increase in H3K9/14 acetylation at 10 uM measured after 12 to 24 hrs by Western blot analysis relative to control; format: cell-based; conditions: hct-116, 10 µM, time 12-24 hrs; how it was run: as §2
U-937 [7] = test: Induction of apoptosis in human U-937 cells assessed as increase in PARP cleavage at 10 uM measured after 24 hrs by Western blot analysis; format: functional, cell-based; how it was run: as §2
Histone deacetylase 8 = target: T2, Histone deacetylase 8 (Homo sapiens, UniProt Q9BY41); test: Inhibition of recombinant human HDAC8 using Fluor-de-Lys as substrate measured after 1 hr by fluorescence assay
T2 sequence (Q9BY41 whole entry): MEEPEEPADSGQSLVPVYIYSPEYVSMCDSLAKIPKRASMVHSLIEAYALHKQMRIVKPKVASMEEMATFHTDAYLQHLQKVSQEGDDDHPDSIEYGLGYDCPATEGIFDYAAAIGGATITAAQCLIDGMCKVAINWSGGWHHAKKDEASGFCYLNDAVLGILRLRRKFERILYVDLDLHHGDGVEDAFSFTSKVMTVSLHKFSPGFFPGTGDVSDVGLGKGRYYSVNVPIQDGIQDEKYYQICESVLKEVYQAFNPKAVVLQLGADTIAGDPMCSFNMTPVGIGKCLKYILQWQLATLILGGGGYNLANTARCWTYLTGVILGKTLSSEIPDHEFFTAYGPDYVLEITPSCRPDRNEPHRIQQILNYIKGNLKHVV

HCT-116 [8] = test: Cytotoxicity against human HCT-116 cells assessed as reduction in cell proliferation at 10 uM measured after 24 hrs by MTT assay relative to control; format: functional; parameters: scale not given: the % may be the effect or the level left; how it was run: as §1
[9] = target: T1, Protein deacetylase HDAC6 (Homo sapiens); test: Inhibition of HDAC6 in human U-937 cells assessed as increase in alpha-tubulin acetylation at 10 uM measured after 12 to 24 hrs by Western blot analysis relative to control; format: cell-based; conditions: time 12-24 hrs; how it was run: as §2
HCT-116 [10] = test: Cytotoxicity against human HCT-116 cells assessed as reduction in cell viability measured after 24 hrs by MTT assay; format: functional, cell-based; conditions: HCT-116, 24 h; how it was run: as §1
HCT-116 [11] = test: Cytotoxicity against human HCT-116 cells assessed as reduction in cell proliferation at 25 uM measured after 48 hrs by MTT assay relative to control; format: functional; parameters: scale not given: the % may be the effect or the level left; conditions: time 12 hrs, in the assay text read “after 12 hrs” for “after 48 hrs”; how it was run: as §1
HCT-116 [12] = test: Cytotoxicity against human HCT-116 cells assessed as reduction in cell proliferation at 10 uM measured after 48 hrs by MTT assay relative to control; format: functional; parameters: scale not given: the % may be the effect or the level left; how it was run: as §1
HCT-116 [13] = test: Induction of apoptosis in human HCT-116 cells assessed as increase in PARP cleavage at 10 uM measured after 24 hrs by Western blot analysis; format: functional, cell-based; how it was run: as §2
[14] = Cytotoxicity against human PBMC cells assessed as reduction in cell viability at 45 uM measured after 24 to 48 hrs by GUAVA easyCyte cytometric method; format: cell-based; conditions: time 24-48 hrs
How it was run: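 PBMCs seeded at 1.5 x10^6/mL in complete medium and exposed to 15, 45 or 90 µM test compound, or DMSO vehicle, for 24 h and 48 h. Percentage of viable cells determined by flow cytometry with ViaCount reagent.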

[15] = target: T1, Protein deacetylase HDAC6 (Homo sapiens); test: Inhibition of HDAC6 in human U-937 cells assessed as increase in Hsp90(AcLys294) acetylation at 10 uM measured after 12 to 24 hrs by Western blot analysis; format: cell-based; conditions: time 12-24 hrs; how it was run: as §2
[16] = target: T1, Protein deacetylase HDAC6 (Homo sapiens); test: Inhibition of HDAC6 in human HCT-116 cells assessed as increase in Hsp90(AcLys294) acetylation at 10 uM measured after 12 to 24 hrs by Western blot analysis; format: cell-based; conditions: time 12-24 hrs; how it was run: as §2
U-937 [17] = test: Cytotoxicity against human U-937 cells assessed as reduction in cell viability measured after 48 hrs by MTT assay; format: functional, cell-based; conditions: U-937, 48 h; how it was run: as §3

fold change (FC) [2]: > 9
inhibition (INH) [4]: Active
fold change (FC) [6]: 2
IC50 (Histone deacetylase 8): 0.55 µM
Kapp (Histone deacetylase 8; human, 1 h): 0.36 µM
fold change (FC) [9]: > 9
inhibition [15]: inactive
inhibition [16]: Active
Compound: CCN(CC)Cc1ccc(Cn2c(=O)c(OCc3ccc(C(=O)NO)cc3)c(-c3ccccc3)c3ccccc32)cc1
IC50 (HCT-116 [1]): 3.6 µM
IC50 (HCT-116 [3]): 13.5 µM
Activity (U-937 [5]): 60%
Activity (U-937 [7]): Active
Activity (HCT-116 [8]): 50%
IC50 (HCT-116 [10]): 11.6 µM
Activity (HCT-116 [11]): 80%
Activity (HCT-116 [12]): 90%
Activity (HCT-116 [13]): Active
Activity [14]: Toxic
IC50 (U-937 [17]): 40.6 µM
